Hits are enriched below; roughly 6.4% of the tested compounds scored in any of these assays.
TbMetRS inhib – T. brucei MetRS inhibitors, primary screen, biochemical, luminescence | methionyl-tRNA synthetase (Trypanosoma brucei brucei) | purified T. brucei MetRS, ATP depletion, Kinase-Glo luminescence | inhibition, % at 11.9 µM | 360,000 tested, 0.4% active | AID 624268, 2012;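 active = inhibition above a per-plate cutoff of the control wells' mean inhibition plus 3 SD, cut at about 5.5% in these data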;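 note: 0% = DMSO wells median and 100% = median of wells with control inhibitor compound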
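Measured by: Kinase-Glo luciferase luminescence reporting remaining unconsumed ATP. Material: purified T. brucei MetRS enzyme. Doses: 11.9 µM compound single dose, 0.9% DMSO. Medium: HEPES buffer containing pyrophosphatase, BSA, spermine, DTT. Times: 15 min preincubation, 2 h reaction, all 25 °C. Reagent: methionine, ATP and bulk E. coli tRNA.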
WT yeast gro inh – growth inhibition of WT strain, primary screen, mitochondrial fusion inhibitor project, WT and mutant strains, chemical genetic | inhibition, % at 10 µM | 190,000 tested, 2.1% active | mitochondrial fusion phenotypic screen; in the data active = inhibition above about 58%; tested in S. cerevisiae
CHOP inh – inhibitors of CHOP promoter induction, primary screen, cell-based, unfolded protein response, luciferase reporter; AID 2732, 2010; CHO-K1 CHOP-promoter luciferase, tunicamycin-induced, 15-18 h; 220,000 tested, 3.8% active; inhibition, % at 10 µM;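 active = compounds that reduced the stress-induced luciferase reporter signal by more than about 70% of percent inhibition, limit read from the data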;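 note: 0% = tunicamycin plus vehicle and 100% = wells without tunicamycin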
GRIN3A LBD mod – binders of NR3A ligand-binding domain, primary screen, biophysical, differential scanning fluorimetry, uHTS. Glutamate receptor ionotropic, NMDA 3A (GRIN3A) ligand-binding domain. NR3A LBD differential scanning fluorimetry, Tm shift; 0% = protein alone, 100% = glycine-bound protein. Tm shift relative to glycine control, % at 25 µM. 340,000 tested, 2.5% active. AID 1259313, 2017;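 active = melting temperature shift of at least 10% of the positive control shift, at one fixed dose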
MPTP block – mitochondrial permeability transition pore inhibitors, primary screen, biochemical, isolated mouse mitochondria, absorbance | Ca2+ swelling absorbance, 30 min | 360,000 tested, 1.4% active | inhibition, % at 10 µM;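 active = inhibition of 50% or more, scaled per plate between neutral and stimulator controls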;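 note: 0% = DMSO wells given calcium and 100% = 1 mM EGTA wells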
EBV gp42 inh – Epstein-Barr virus gp42 inhibitors, primary screen, biochemical, uHTS, fluorescence polarization | Fluorescence polarization binding assay, mP read-out | inhibition, % (tested at 21.74 µM) | 220,000 tested, 0.42% active; in the data active = inhibition above about 50%
Target sequence (Q1HVG2 whole entry, looked up): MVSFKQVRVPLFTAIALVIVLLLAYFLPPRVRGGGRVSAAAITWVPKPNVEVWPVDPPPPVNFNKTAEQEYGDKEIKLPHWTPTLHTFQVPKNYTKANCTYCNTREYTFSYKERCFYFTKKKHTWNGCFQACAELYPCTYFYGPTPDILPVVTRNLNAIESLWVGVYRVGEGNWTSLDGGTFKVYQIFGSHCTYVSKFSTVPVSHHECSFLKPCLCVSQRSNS
Active calls of the source: *; x = no result shown.

SMILES | TbMetRS inhib | WT yeast gro inh | CHOP inh | GRIN3A LBD mod | MPTP block | EBV gp42 inh
O=C(CN1C(=O)NC2(CCCC2)C1=O)N1CCN(S(=O)(=O)c2ccccc2F)CC1 | -1 | x | x | 13* | -1 | x
NC(=O)CC[C@@H]1NC(=O)C(Cc2ccc(O)cc2)NC(=O)c2cc([N+](=O)[O-])cc(F)c2NCCC[C@@H](C(N)=O)NC1=O (stereo not given in full) | x | 9 | 3 | x | x | 3
Cc1ccc(/C=N/NC(=O)C[n+]2ccccc2)s1 | 2 | x | -3 | -1 | 0 | -7
CCc1ccc(S(=O)(=O)n2c(C)nc3ccccc32)cc1 | 0 | x | x | 3 | 1 | x
Cn1cccc1-c1cc(C(=O)N/N=C/c2ccc(Cl)cc2)[nH]n1 | -1 | x | x | 19* | 1 | x
O=C(/C=C/c1ccccc1O)c1ccco1 | -1 | x | x | 23* | -1 | x
COc1cccc(C(=O)Nc2cc(C(F)(F)F)ccc2Cl)c1 | -1 | 7 | 34 | 3 | 2 | -10
Cc1ccc(C)c(NC(=O)CN(C)C(=O)c2ccc(-c3ccc(Cl)cc3)o2)c1 | -1 | x | x | -7 | -1 | x
COc1ccc(NC(=O)CSc2nnnn2C)cc1 | 0 | -14 | -22 | 1 | -1 | -19
CCCC(C)NC(=S)Nc1cc(C)cc(C)c1 (stereo not given) | -1 | 73* | 2 | 0 | -1 | 8
O=C(C1CC(=O)N(C2CCCCC2)C1)N1CCN(c2cccc(C(F)(F)F)c2)CC1 (stereo not given) | 0 | x | x | -1 | 0 | x
O=C(c1ccc2c(c1)OCO2)N(Cc1ccco1)C1(C(=O)NC2CCCCC2)CCCCC1 | -1 | 59* | -12 | 1 | 4 | 17
CCCN1C(=O)/C(=C/C=C2\N(CC)c3ccccc3C2(C)C)SC1=S | 0 | 21 | 54 | 6 | 18 | 127*
CCOC(=O)c1c(-c2cccs2)csc1NC(C)=O | -2 | 10 | 39 | -1 | 2 | -16
COc1cc(NC(=O)COc2ccc3c(C)cc(=O)oc3c2C)cc(OC)c1OC | -1 | x | x | 14* | 1 | x
C/C(=N/Nc1cc(-c2ccccc2)nc(-c2ccccc2)n1)c1ccc(O)cc1 | 0 | 98* | 75* | 34* | 8 | -7
NC(=O)NNC1=Nc2cccc3cccc1c23 | 0 | 8 | 0 | -2 | 1 | 1
COc1ccc(N=C2SC(CC(=O)Nc3ccccc3)C(=O)N2Cc2ccco2)cc1 (stereo not given) | -1 | 18 | 45 | -4 | -28 | 0
COc1ccc(S(=O)(=O)Nc2cccc3c2O[C@H](CN(C)S(=O)(=O)c2ccc(F)cc2)[C@H](C)CN([C@H](C)CO)C3=O)cc1 | 0 | x | x | 10* | 0 | x
Oc1cccc(Nc2c3ccccc3nc3ccccc23)c1 | 1 | x | x | -1 | 3 | x
O=C(/C=C/c1ccc(O)c(O)c1)c1ccc(S(=O)(=O)N2CCCCCC2)cc1 | 1 | -18 | 10 | 23* | 24 | -12
COc1ccc(N(C)S(=O)(=O)c2cccc(C(=O)Nc3nc4ccccc4[nH]3)c2)cc1 | 0 | 21 | 0 | -5 | -2 | -5
Oc1ccc(-c2nnc(-c3ccccc3)c(-c3ccccc3)n2)cc1 | x | 4 | -9 | x | x | 8
COc1ccccc1N1CC(C(=O)OCC(=O)c2ccc(F)cc2)CC1=O (stereo not given) | 0 | 6 | 27 | 0 | 2 | -16
COc1ccc(-n2nc3c(c2NC(=O)C(C)Oc2ccccc2)CS(=O)C3)cc1 (stereo not given) | 0 | x | x | 5 | 2 | x
SMILES | TbMetRS inhib | WT yeast gro inh | CHOP inh | GRIN3A LBD mod | MPTP block | EBV gp42 inh
CN(Cc1ccc(Cl)c(Cl)c1)C(=O)C1=CC=CN2CCS(=O)(=O)N=C12 | 0 | x | x | -5 | -1 | x
CC(C)NC(=S)Nc1ccc(Oc2ccccc2)cc1 | 0 | 30 | 13 | -2 | 3 | -9
COCCCNC(=O)c1ccc(-n2nc(C(F)(F)F)cc2-c2cccs2)cc1 | -1 | -4 | 41 | 1 | -1 | -8
Cc1cc(=O)[nH]c2c1c(-c1ccccc1)nn2C | 0 | x | 20 | 3 | 2 | -10
CCOP(=O)(OCC)c1nc(-c2cccc3ccccc23)oc1N1CCOCC1 | 1 | 8 | 23 | -1 | -4 | -10
O=C(Nc1cccc(-c2cn3ccsc3n2)c1)c1ccccc1 | 0 | -26 | -2 | 21* | 1 | -2
COc1ccc(N=Nc2nc3cc(Br)c(Br)cc3n2C)c(OC)c1 | -1 | 61* | 27 | -11 | 0 | 118*
COc1cccc(NC(=S)N/N=C2/CCCCc3ccccc32)c1 | -1 | 65* | -31 | -4 | 3 | -6
c1ccc(-n2ncc3c(NCCN4CCCCC4)ncnc32)cc1 | -2 | -14 | 5 | 1 | 1 | -18
O=C(N/N=C/c1c[nH]c2ccccc12)c1ccc(O)c(O)c1 | 0 | x | x | 28* | 1 | x
COc1ccc(N=Nc2cc(OC)c(N)cc2OC)cc1 | 0 | x | x | 0 | 2 | x
O=C1Nc2ccc(Cl)cc2C12Nc1ccccc1-c1nnc(SCc3ccccc3F)nc1O2 (stereo not given) | 0 | 69* | 20 | -8 | 11 | 102*
COc1ccc(S(=O)(=O)N2CCN(Cc3ccccc3)CC2)cc1 | -1 | -3 | 31 | 11* | -2 | -9
O=C(O)c1cc(-c2ccc3c(c2)OCO3)nc2ccc(Cl)cc12 | 0 | x | x | -2 | 1 | x
Cc1ccc(-n2c(CCc3ccccc3)n[nH]c2=S)cc1C | -1 | x | x | -2 | -1 | x
CCN1C/C(=C\c2cccc([N+](=O)[O-])c2)C(=O)/C(=C/c2cccc([N+](=O)[O-])c2)C1 | 0 | 65* | 108* | -2 | 0 | -3
OCCN1CCN(c2ncnc3c2c(-c2ccccc2)cn3-c2ccc(Br)cc2)CC1 | -1 | 85* | 69 | -5 | 0 | -19
CCCc1nc2oc3c(NCCOCCO)ncnc3c2c2c1COC(C)(C)C2 | 0 | 8 | 7 | 0 | 1 | -5
O=C(Nc1ccc(F)cc1F)Nc1sccc1-c1nc2ccccc2s1 | 0 | x | 45 | 21* | 31 | -27
C[N+]1(CC(=O)OCCCc2ccccc2)CCCCC1 | 0 | 9 | -6 | 1 | -4 | -67
CN(C)c1c2ccccc2nc2c(F)c(F)c(F)c(F)c12 | 0 | 20 | 70* | -1 | 2 | -74
COc1ccc(/C=C2\CCCC3C2=NN(C(=O)c2scnc2C)C3c2ccc(OC)c(OC)c2)cc1OC (stereo not given) | 0 | 11 | 15 | 11* | -1 | -3
COC(=O)CNC(=O)CNC(=O)c1nn(-c2ccc(OC)c(Cl)c2)c(=O)c2ccccc12 | 0 | 76* | 15 | -1 | -1 | -11
O=C(NC1CC1)c1cc(-c2ccco2)nc2ccccc12 | 0 | x | 8 | -1 | 2 | 84*
